We go through eight compounds from ChEMBL document CHEMBL1153737, “Synthesis and antiprotozoal activity of 4-arylcoumarins” (Eur J Med Chem, 2010).

Structures are written as SMILES. Some results are limits rather than exact numbers.

Series [1] concerns Leishmania donovani. The series is described as follows: Antileishmanial activity against Leishmania donovani MHOM/IN/80/DD8 amastigotes infected in human THP1 cells assessed as decrease of infected macrophages after 72 hrs by Giemsa staining. The following applies: MHOM/IN/80/DD8, THP-1, 72 h. Type of series: functional, organism-based. The method, boiled down:
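THP1 monocytes (10⁵ cells/ml) differentiated to adherent macrophages with phorbol myristate acetate in complete RPMI, 48 h at 37 °C, 6% CO₂. Infected with stationary-phase promastigotes at cell:parasite ratio 1/10 for 24 h, then washed four times. Compound dilutions added in duplicate chambers for 72 h at 37 °C. Cells methanol-fixed and Giemsa-stained. Amphotericin B and DMSO controls included.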

The test system of series [2] is Leishmania donovani. Nature of the series: Antileishmanial activity against Leishmania donovani MHOM/IN/80/DD8 promastigotes assessed as parasite viability after 48 hrs by Alamar blue assay. Type of series: functional, organism-based. Conditions: MHOM/IN/80/DD8, 48 h. A digest of the protocol:
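Late log-phase promastigotes in complete RPMI (10% FCS, L-glutamine/penicillin–streptomycin) with 10% Alamar Blue and a range of compound concentrations, final DMSO <0.5%. Incubated 48 h at 27 °C. Viability read as Alamar Blue reduction by absorbance at 570 and 630 nm.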
(The colour change of resazurin is a common sign of viable cells or microbes.)

The next series concerns Plasmodium falciparum. The series is described as follows: Antiplasmodial activity against multidrug-resistant Plasmodium falciparum W2 infected human erythrocytes after 48 hrs by flow cytometry. Type of series: functional, organism-based. The following applies: W2, 48 h. On the technique in general: Flow cytometry measures light scatter and fluorescence of single cells or particles in a stream.

A further series concerns THP-1. Nature of the series: Cytotoxicity against human THP1 cells assessed as cell viability after 72 hrs by Alamar blue assay. In kind it is cell-based. Conditions: THP-1, 72 h.
Series [3] is described as follows: Selectivity index, ratio of IC50 for human THP1 cells to IC50 for Leishmania donovani MHOM/IN/80/DD8 amastigotes. In kind it is toxicity, cell-based, THP-1. The following applies: read-out: Ratio IC50. The method, boiled down:
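SI Ama computed as IC50 on THP1 cells divided by IC50 on intracellular L. donovani amastigotes, with amastigote IC50 taken from three independent experiments.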

Series [4] in a line: Selectivity index, ratio of IC50 for human THP1 cells to IC50 for Plasmodium falciparum W2. In kind it is toxicity, cell-based, THP-1. Conditions: read-out: Ratio IC50.

What is called IC50 is the midpoint of a concentration-inhibition curve.

As for `COc1cc2oc(=O)cc(-c3ccc(O)cc3)c2cc1OC`, the IC50 in the series with Leishmania donovani [1], in the series on Leishmania donovani [2], with Plasmodium falciparum and in the series on THP-1 was > 67 µM in each case.

On to `COc1ccc(-c2cc(=O)oc3cc(OC)c(OC)cc23)cc1OC`, for which the IC50 in the series with Leishmania donovani [1] was 1.1 µM; with Leishmania donovani [2], > 292 µM; with Plasmodium falciparum it was > 117 µM; with THP-1, > 292 µM. The selectivity ratio in series [3] is > 265.

In the case of `COc1ccc(-c2cc(=O)oc3ccccc23)cc1OC`, the half-inhibitory concentration (IC50) in the series on Leishmania donovani [1] was 26.4 µM; with Leishmania donovani [2], > 176 µM; with Plasmodium falciparum it was 12 µM; in the series on THP-1, > 176 µM. Further, the selectivity ratio in series [4] is > 14.7; in series [3] it was > 6.7.

On to `COc1ccc2c(-c3ccc(OC)c(OC)c3)cc(=O)oc2c1`, for which the IC50 with Leishmania donovani [1] is > 25 µM; in the series on Leishmania donovani [2], 25.6 µM; with Plasmodium falciparum it was 64 µM; in the series on THP-1 it was 64 µM. In addition, in series [4], the selectivity ratio was 1.

In the case of `COc1ccc2oc(=O)cc(-c3ccc(OC)c(OC)c3)c2c1`, the IC50 with Leishmania donovani [1] is 5.4 µM; in the series on Leishmania donovani [2] it was > 160 µM; with Plasmodium falciparum it was > 160 µM; in the series with THP-1 it was > 160 µM. In addition, the selectivity ratio in series [3] is > 29.6.

Turning to `COc1ccc(-c2cc(=O)oc3cc(OC)c(OC)c(OC)c23)cc1OC`, the IC50 was 4.3 µM in the series with Leishmania donovani [1], > 78 µM in the series with Leishmania donovani [2], 25.8 µM in the series on Plasmodium falciparum and 78 µM in the series on THP-1. Also, the results for the selectivity ratio in series [4] and in series [3] were 3 and 18.1, respectively.

Regarding `COc1cc(-c2cc(=O)oc3cc(OC)c(OC)cc23)ccc1O`, the IC50 with Leishmania donovani [1] was 30.4 µM; in the series on Leishmania donovani [2] it was 94.2 µM; in the series on Plasmodium falciparum, 22.5 µM; in the series on THP-1 it was > 137 µM. Also, the figures for the selectivity ratio in series [4] and in series [3] were > 6.1 and > 4.5, respectively.

In the case of `C[C@@H]1[C@H](O)[C@@H](C)/C=C/C=C/C=C/C=C/C=C/C=C/C=C/[C@H](O[C@@H]2O[C@H](C)[C@@H](O)[C@H](N)[C@@H]2O)C[C@@H]2O[C@](O)(C[C@@H](O)C[C@@H](O)[C@H](O)CC[C@@H](O)C[C@@H](O)CC(=O)O[C@H]1C)C[C@H](O)[C@H]2C(=O)O` [AMPHOTERICIN B], the IC50 stood at 0.1 µM in the series with Leishmania donovani [1] and 14 µM with THP-1. In addition, the selectivity ratio in series [3] amounted to 140.
